# According to ChEMBL document CHEMBL2086296, “Synthesis of novel quinoline-2-one based chalcones of potential anti-tumor activity” (Eur J Med Chem, 2012):
# What was measured:
# [1] = system: NCI-H226; test: Cytotoxicity against human NCI-H226 cells after 24 hrs by SRB assay; format: functional; conditions: NCI-H226, 24 h
# Summary of the method: (§1)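 NCI 60-line screen. Cells in RPMI 1640 with 5% FBS and 2 mM L-glutamine, seeded at 5,000–40,000 cells/well by doubling time, then incubated 24 h at 37 °C, 5% CO2 before dosing. Time-zero plates fixed with TCA at drug addition. DMSO stocks diluted in medium with gentamicin to five concentrations, […]. Protein read by SRB staining. GI50, TGI and LC50 derived relative to control and time-zero.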
# [2] = system: NCI-H23; test: (§2) Cytotoxicity against human NCI-H23 cells after 24 hrs by SRB assay; format: functional; conditions: NCI-H23, 24 h; summary of the method: as §1
# [3] = system: HOP-92; test: Cytotoxicity against human HOP92 cells after 24 hrs by SRB assay; format: functional; conditions: HOP-92, 24 h; summary of the method: as §1
# [4] = system: NCI-H322M; test: (§3) Cytotoxicity against human NCI-H322M cells after 24 hrs by SRB assay; format: functional; summary of the method: as §1
# [5] = system: A549; test: (§4) Cytotoxicity against human A549 cells after 24 hrs by SRB assay; format: functional; conditions: A549, 24 h; summary of the method: as §1
# [6] = system: HCT-116; test: (§5) Cytotoxicity against human HCT116 cells after 24 hrs by SRB assay; format: functional; conditions: HCT-116, 24 h; summary of the method: as §1
# [7] = system: SW-620; test: Cytotoxicity against human SW620 cells after 24 hrs by SRB assay; format: functional; conditions: SW-620, 24 h
# Summary of the method: (§6)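 NCI 60-cell screen. Cells are grown in RPMI 1640 with 5% FBS and 2 mM L-glutamine and seeded at 5,000–40,000 cells/well according to doubling time. They are preincubated 24 h at 37 °C in 5% CO2, and Tz plates are TCA-fixed at drug addition. Drug stock is in DMSO, diluted in medium with gentamicin, and tested at five concentrations (100, 10, 1.0, 0.1, […]). Protein is read by SRB staining. GI50, TGI and LC50 are derived relative to time-zero and control wells.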
# [8] = system: Malme-3M; test: (§7) Cytotoxicity against human MALME-3M cells after 24 hrs by SRB assay; format: functional; summary of the method: as §1
# [9] = system: UACC-257; test: (§8) Cytotoxicity against human UACC257 cells after 24 hrs by SRB assay; format: functional; conditions: UACC-257, 24 h; summary of the method: as §6
# [10] = system: SK-MEL-2; test: (§9) Cytotoxicity against human SK-MEL-2 cells after 24 hrs by SRB assay; format: functional; conditions: SK-MEL-2, 24 h; summary of the method: as §1
# [11] = system: SK-MEL-28; test: Cytotoxicity against human SK-MEL-28 cells after 24 hrs by SRB assay; format: functional; conditions: SK-MEL-28, 24 h; summary of the method: as §1
# [12] = system: IGROV-1; test: (§10) Cytotoxicity against human IGROV1 cells after 24 hrs by SRB assay; format: functional; conditions: IGROV-1, 24 h; summary of the method: as §1
# [13] = system: OVCAR-3; test: (§11) Cytotoxicity against human OVCAR3 cells after 24 hrs by SRB assay; format: functional; conditions: OVCAR-3, 24 h; summary of the method: as §1
# [14] = system: CAKI-1; test: (§12) Cytotoxicity against human CAKI-1 cells after 24 hrs by SRB assay; format: functional; conditions: CAKI-1, 24 h; summary of the method: as §1
# [15] = system: SN12C; test: Cytotoxicity against human SN12C cells after 24 hrs by SRB assay; format: functional; summary of the method: as §1
# [16] = system: UO-31; test: (§13) Cytotoxicity against human UO31 cells after 24 hrs by SRB assay; format: functional; conditions: UO-31, 24 h; summary of the method: as §6
# [17] = system: MDA-MB-468; test: Cytotoxicity against human MDA-MB-468 cells after 24 hrs by SRB assay; format: functional; conditions: MDA-MB-468, 24 h; summary of the method: as §1
# [18] = (§14) Cytotoxicity against human Hs 578T cells after 24 hrs by SRB assay; format: functional; summary of the method: as §1
# [19] = system: NCI-H23; test: as §2; format: cell-based; conditions: nci-h23, 24 h
# Summary of the method: (§15)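 NCI 60-cell screen. Cells grown in RPMI 1640 with 5% FBS and 2 mM L-glutamine, seeded at 5,000–40,000 cells/well, preincubated 24 h at 37 °C in 5% CO2. Drug stock in DMSO, diluted in medium with gentamicin; five final concentrations, 100, 10, 1.0, 0.1 and […]. Time-zero plates were TCA-fixed. Protein read by SRB staining; GI50, TGI and LC50 taken relative to time-zero.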
# [20] = system: NCI-H322M; test: as §3; format: cell-based; summary of the method: as §15
# [21] = system: A549; test: as §4; format: cell-based; conditions: a549, 24 h; summary of the method: as §15
# [22] = system: HCT-116; test: as §5; format: cell-based; conditions: hct-116, 24 h; summary of the method: as §15
# [23] = system: HT-29; test: Cytotoxicity against human HT-29 cells after 24 hrs by SRB assay; format: cell-based; conditions: ht-29, 24 h; summary of the method: as §15
# [24] = system: HCC 2998; test: Cytotoxicity against human HCC2998 cells after 24 hrs by SRB assay; format: cell-based; conditions: hcc 2998, 24 h; summary of the method: as §15
# [25] = system: SF-539; test: Cytotoxicity against human SF539 cells after 24 hrs by SRB assay; format: cell-based; conditions: sf-539, 24 h; summary of the method: as §15
# [26] = system: SF-268; test: Cytotoxicity against human SF268 cells after 24 hrs by SRB assay; format: cell-based; conditions: sf-268, 24 h; summary of the method: as §15
# [27] = system: Malme-3M; test: as §7; format: cell-based; summary of the method: as §15
# [28] = system: UACC-257; test: as §8; format: cell-based; conditions: uacc-257, 24 h
# Summary of the method: (§16)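 NCI 60-cell-line screen: cells grown in RPMI 1640 with 5% FBS and 2 mM L-glutamine, seeded at 5,000–40,000 cells/well by doubling time, and preincubated 24 h at 37 °C in 5% CO2. Time-zero plates were TCA-fixed. DMSO stocks were diluted in medium with gentamicin to five concentrations (100, 10, 1.0, 0.1, […]). Protein was read by SRB, and GI50, TGI and LC50 were derived against time-zero.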
# [29] = system: UACC-62; test: Cytotoxicity against human UACC62 cells after 24 hrs by SRB assay; format: cell-based; conditions: uacc-62, 24 h; summary of the method: as §16
# [30] = system: SK-MEL-2; test: as §9; format: cell-based; conditions: sk-mel-2, 24 h; summary of the method: as §15
# [31] = system: IGROV-1; test: as §10; format: cell-based; conditions: igrov-1, 24 h; summary of the method: as §15
# [32] = system: OVCAR-3; test: as §11; format: cell-based; conditions: ovcar-3, 24 h; summary of the method: as §15
# [33] = system: OVCAR-4; test: Cytotoxicity against human OVCAR4 cells after 24 hrs by SRB assay; format: cell-based; conditions: ovcar-4, 24 h; summary of the method: as §15
# [34] = system: OVCAR-5; test: Cytotoxicity against human OVCAR5 cells after 24 hrs by SRB assay; format: cell-based; conditions: ovcar-5, 24 h; summary of the method: as §15
# [35] = system: CAKI-1; test: as §12; format: cell-based; conditions: caki-1, 24 h; summary of the method: as §15
# [36] = system: UO-31; test: as §13; format: cell-based; conditions: uo-31, 24 h; summary of the method: as §16
# [37] = as §14; format: cell-based; summary of the method: as §15
smiles,measurement,setting,value
O=C(/C=C/c1cc2ccccc2[nH]c1=O)c1ccc(Cl)cc1,GI50,[1],11.6 µM
same,TGI,[1],38.9 µM
same,GI50,[2],5.37 µM
same,TGI,[2],93.3 µM
same,GI50,[3],5.74 µM
same,TGI,[3],50.5 µM
same,GI50,[4],13.4 µM
same,TGI,[4],79 µM
same,GI50,[5],7.24 µM
same,TGI,[5],> 100 µM
same,GI50,[6],3.26 µM
same,TGI,[6],14.8 µM
same,GI50,[7],3.38 µM
same,TGI,[7],12.1 µM
same,GI50,[8],9.42 µM
same,TGI,[8],35.3 µM
same,GI50,[9],7.78 µM
same,TGI,[9],46.9 µM
same,GI50,[10],8.55 µM
same,TGI,[10],25.7 µM
same,GI50,[11],17.7 µM
same,TGI,[11],72.5 µM
same,GI50,[12],3.71 µM
same,TGI,[12],14.7 µM
same,GI50,[13],5.9 µM
same,TGI,[13],30.9 µM
same,GI50,[14],1.6 µM
same,TGI,[14],3.3 µM
same,GI50,[15],8.16 µM
same,TGI,[15],> 100 µM
same,GI50,[16],5.27 µM
same,TGI,[16],> 100 µM
same,GI50,[17],2.96 µM
same,TGI,[17],9.88 µM
same,GI50,[18],11.1 µM
same,TGI,[18],> 100 µM
same,LC50,[19],> 100 µM
same,LC50,[20],> 100 µM
same,LC50,[21],> 100 µM
same,LC50,[22],66.5 µM
same,LC50,[23],> 100 µM
same,LC50,[24],59.6 µM
same,LC50,[25],74.2 µM
same,LC50,[26],> 100 µM
same,LC50,[27],> 100 µM
same,LC50,[28],> 100 µM
same,LC50,[29],> 100 µM
same,LC50,[30],72.6 µM
same,LC50,[31],50.7 µM
same,LC50,[32],> 100 µM
same,LC50,[33],> 100 µM
same,LC50,[34],> 100 µM
same,LC50,[35],6.8 µM
same,LC50,[36],> 100 µM
same,LC50,[37],> 100 µM
COc1ccc(C(=O)/C=C/c2cc3ccccc3[nH]c2=O)cc1,GI50,[1],5.57 µM
same,TGI,[1],> 100 µM
same,GI50,[2],2.9 µM
same,TGI,[2],14.9 µM
same,GI50,[3],2.97 µM
same,TGI,[3],8.76 µM
same,GI50,[5],3.21 µM
same,TGI,[5],> 100 µM
same,GI50,[6],2.31 µM
same,TGI,[6],5.7 µM
same,GI50,[7],3.41 µM
same,TGI,[7],8.89 µM
same,GI50,[9],4.9 µM
same,TGI,[9],18 µM
same,GI50,[10],3.91 µM
same,TGI,[10],40.1 µM
same,GI50,[11],7.59 µM
same,TGI,[11],30.6 µM
same,GI50,[13],2.49 µM
same,TGI,[13],6.72 µM
same,GI50,[14],1.78 µM
same,TGI,[14],3.51 µM
same,GI50,[15],3.17 µM
same,TGI,[15],> 100 µM
same,GI50,[17],2.38 µM
same,TGI,[17],5.98 µM
same,GI50,[18],3.3 µM
same,TGI,[18],> 100 µM
same,LC50,[19],> 100 µM
same,LC50,[21],> 100 µM
same,LC50,[22],31.6 µM
same,LC50,[23],> 100 µM
same,LC50,[24],29 µM
same,LC50,[25],45.5 µM
same,LC50,[26],40.7 µM
same,LC50,[28],65.5 µM
same,LC50,[29],60.2 µM
same,LC50,[30],> 100 µM
same,LC50,[32],29.8 µM
same,LC50,[33],> 100 µM
same,LC50,[34],> 100 µM
same,LC50,[35],6.9 µM
same,LC50,[37],> 100 µM
O=C(/C=C/c1cc2ccccc2[nH]c1=O)c1ccc(O)cc1,GI50,[1],3.29 µM
same,TGI,[1],10.9 µM
same,GI50,[2],3.18 µM
same,TGI,[2],20 µM
same,GI50,[3],3.26 µM
same,TGI,[3],23.2 µM
same,GI50,[4],3.98 µM
same,TGI,[4],16.8 µM
same,GI50,[5],2.73 µM
same,TGI,[5],11.8 µM
same,GI50,[6],1.94 µM
same,TGI,[6],4.38 µM
same,GI50,[7],1.89 µM
same,TGI,[7],4.45 µM
same,GI50,[8],10.4 µM
same,TGI,[8],33.6 µM
same,GI50,[9],3.87 µM
same,TGI,[9],16 µM
same,GI50,[10],4.13 µM
same,TGI,[10],13.6 µM
same,GI50,[11],5.11 µM
same,TGI,[11],19.5 µM
same,GI50,[12],4.35 µM
same,TGI,[12],45.1 µM
same,GI50,[13],3.22 µM
same,TGI,[13],11.8 µM
same,GI50,[14],4.71 µM
same,TGI,[14],> 100 µM
same,GI50,[15],3.48 µM
same,TGI,[15],16 µM
same,GI50,[16],4.38 µM
same,TGI,[16],26.6 µM
same,GI50,[17],2.12 µM
same,TGI,[17],5.3 µM
same,GI50,[18],6.15 µM
same,TGI,[18],> 100 µM
same,LC50,[19],> 100 µM
same,LC50,[20],55.5 µM
same,LC50,[21],89.9 µM
same,LC50,[22],9.91 µM
same,LC50,[23],41.4 µM
same,LC50,[24],59.6 µM
same,LC50,[25],61.674 µM
same,LC50,[26],> 100 µM
same,LC50,[27],> 100 µM
same,LC50,[28],47.9 µM
same,LC50,[29],39.6 µM
same,LC50,[30],48.3 µM
same,LC50,[31],> 100 µM
same,LC50,[32],35 µM
same,LC50,[34],44.4 µM
same,LC50,[35],> 100 µM
same,LC50,[36],> 100 µM
same,LC50,[37],> 100 µM
